From ChEMBL document CHEMBL2016459, “Toll-like receptor (TLR)-7 and -8 modulatory activities of dimeric imidazoquinolines” (J Med Chem, 2012)
Calls of active or inactive are those of the source. The rule behind the calls is not given here.

Experiments:
[1] = biological target: Toll-like receptor 3 (Homo sapiens) (UniProt O15455); assay: Agonist activity at human TLR3 HEK-Blue cells assessed as increase in NFkappaB activation by sAP reporter gene assay; assay type: functional, cell-based
Procedure, shortened: (§1)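 HEK293 cells stably transfected with human TLR3, TLR7 or TLR8 plus MD2 and an NF-κB/AP-1-driven secreted alkaline phosphatase reporter (HEK-Blue), kept in selection medium with zeocin and normocin. Cells at ~10^5 cells/ml were grown to confluency and then given graded concentrations of stimuli. Supernatant sAP was read spectrophotometrically at 620 nm with a chromogen in HEK-detection medium.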

Toll-like receptor 7 [2] = biological target: T1, Toll-like receptor 7 (Homo sapiens, UniProt Q9NYK1); assay: Antagonist activity at TLR7 in human PBMC assessed as inhibition of gardiquimod-induced IL-8 release after 12 hrs by bead array assay; assay type: functional
T1 sequence (Q9NYK1 whole entry): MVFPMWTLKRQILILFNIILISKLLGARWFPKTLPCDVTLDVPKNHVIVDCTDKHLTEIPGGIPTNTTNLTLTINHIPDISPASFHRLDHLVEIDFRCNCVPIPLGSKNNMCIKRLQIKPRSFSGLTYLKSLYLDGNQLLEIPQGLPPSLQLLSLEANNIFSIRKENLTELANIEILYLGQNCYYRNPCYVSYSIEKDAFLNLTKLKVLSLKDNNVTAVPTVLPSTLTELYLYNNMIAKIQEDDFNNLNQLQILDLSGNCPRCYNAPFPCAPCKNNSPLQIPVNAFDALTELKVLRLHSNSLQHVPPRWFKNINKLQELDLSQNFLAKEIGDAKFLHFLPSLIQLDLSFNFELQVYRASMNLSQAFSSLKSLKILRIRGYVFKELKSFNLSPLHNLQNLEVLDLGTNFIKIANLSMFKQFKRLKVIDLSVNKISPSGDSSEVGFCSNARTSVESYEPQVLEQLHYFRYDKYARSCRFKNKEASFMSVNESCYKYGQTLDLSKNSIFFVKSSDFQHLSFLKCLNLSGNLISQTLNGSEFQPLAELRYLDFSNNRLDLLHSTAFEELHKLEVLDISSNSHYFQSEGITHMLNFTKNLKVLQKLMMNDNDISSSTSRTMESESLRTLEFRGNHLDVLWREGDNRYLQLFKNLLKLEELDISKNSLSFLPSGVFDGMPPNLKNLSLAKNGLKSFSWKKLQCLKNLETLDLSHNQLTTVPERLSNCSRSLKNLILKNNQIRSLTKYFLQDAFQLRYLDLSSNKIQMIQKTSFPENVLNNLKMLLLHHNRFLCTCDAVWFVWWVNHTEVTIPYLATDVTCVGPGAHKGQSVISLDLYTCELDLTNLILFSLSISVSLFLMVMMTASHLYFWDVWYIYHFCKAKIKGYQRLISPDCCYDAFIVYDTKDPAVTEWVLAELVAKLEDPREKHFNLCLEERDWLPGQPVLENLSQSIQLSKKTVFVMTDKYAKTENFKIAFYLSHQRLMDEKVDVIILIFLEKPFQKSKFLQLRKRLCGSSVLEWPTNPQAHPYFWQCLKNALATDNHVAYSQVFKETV
Procedure, shortened: (§2)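 Human PBMCs from healthy donors, isolated by Ficoll-Hypaque, 10⁶ cells per aliquot. Cells were incubated 12 h with graded test concentrations plus 10 μg/ml gardiquimod. Supernatants were diluted 1:20 and analytes measured in triplicate by cytokine/chemokine bead array. Three independent experiments.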

Toll-like receptor 8 [3] = biological target: T2, Toll-like receptor 8 (Homo sapiens, UniProt Q9NR97); assay: Antagonist activity at TLR8 in human PBMC assessed as inhibition of CL075-TNF-alpha release after 12 hrs by bead array assay; assay type: functional
T2 sequence (Q9NR97 whole entry): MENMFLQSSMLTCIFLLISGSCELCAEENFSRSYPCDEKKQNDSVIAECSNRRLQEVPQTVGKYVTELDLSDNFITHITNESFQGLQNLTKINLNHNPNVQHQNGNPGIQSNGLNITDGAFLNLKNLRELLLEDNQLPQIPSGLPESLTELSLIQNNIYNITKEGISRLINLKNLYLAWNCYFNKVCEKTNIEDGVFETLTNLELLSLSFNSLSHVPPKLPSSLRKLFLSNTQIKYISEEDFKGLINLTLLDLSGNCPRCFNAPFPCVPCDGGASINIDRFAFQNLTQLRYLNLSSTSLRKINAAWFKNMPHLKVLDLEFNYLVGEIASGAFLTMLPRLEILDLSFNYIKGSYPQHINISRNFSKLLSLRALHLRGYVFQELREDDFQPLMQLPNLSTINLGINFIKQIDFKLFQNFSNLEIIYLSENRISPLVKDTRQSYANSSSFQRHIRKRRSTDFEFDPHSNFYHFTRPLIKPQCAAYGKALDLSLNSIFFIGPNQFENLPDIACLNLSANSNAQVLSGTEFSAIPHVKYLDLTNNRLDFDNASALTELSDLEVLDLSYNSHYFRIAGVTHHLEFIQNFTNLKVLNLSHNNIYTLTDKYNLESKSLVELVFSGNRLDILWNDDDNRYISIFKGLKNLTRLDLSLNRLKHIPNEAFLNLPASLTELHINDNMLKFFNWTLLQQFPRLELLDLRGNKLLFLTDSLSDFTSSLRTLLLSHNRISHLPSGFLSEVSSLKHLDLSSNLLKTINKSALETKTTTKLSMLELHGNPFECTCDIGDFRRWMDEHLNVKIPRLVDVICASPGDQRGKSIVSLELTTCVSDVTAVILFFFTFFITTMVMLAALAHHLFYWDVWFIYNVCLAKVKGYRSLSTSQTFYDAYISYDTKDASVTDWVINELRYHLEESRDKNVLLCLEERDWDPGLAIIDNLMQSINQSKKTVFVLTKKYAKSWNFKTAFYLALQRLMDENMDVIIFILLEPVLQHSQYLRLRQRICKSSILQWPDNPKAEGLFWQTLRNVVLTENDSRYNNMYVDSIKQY
Procedure, shortened: (§3)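 Ficoll-Hypaque-isolated healthy-donor PBMCs (10⁶ cells) were exposed 12 h to graded test concentrations together with 10 μg/ml CL075. Supernatants were diluted 1:20 and each cytokine or chemokine assayed in triplicate by bead array. Three independent experiments.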

Toll-like receptor 8 [4] = biological target: T2, Toll-like receptor 8; assay: Antagonist activity at TLR8 in human PBMC assessed as inhibition of CL075-induced IL-6 release after 12 hrs by bead array assay; assay type: functional; procedure, shortened: as §3
Toll-like receptor 8 [5] = biological target: T2, Toll-like receptor 8; assay: Antagonist activity at TLR8 in human PBMC assessed as inhibition of CL075-induced IL-8 release after 12 hrs by bead array assay; assay type: functional; procedure, shortened: as §3
Toll-like receptor 7 [6] = biological target: T1, Toll-like receptor 7; assay: Antagonist activity at TLR7 in human PBMC assessed as inhibition of gardiquimod-induced IL-6 release after 12 hrs by bead array assay; assay type: functional; procedure, shortened: as §2
Toll-like receptor 7 [7] = biological target: T1, Toll-like receptor 7; assay: (§4) Antagonist activity at TLR7 in human PBMC assessed as inhibition of gardiquimod-induced TNF-alpha release after 12 hrs by bead array assay; assay type: functional; procedure, shortened: as §2
Toll-like receptor 7 [8] = biological target: T1, Toll-like receptor 7; assay: (§5) Antagonist activity at TLR7 in human PBMC assessed as inhibition of gardiquimod-induced IL-1beta release after 12 hrs by bead array assay; assay type: functional; procedure, shortened: as §2
Toll-like receptor 7 [9] = biological target: T1, Toll-like receptor 7; assay: Antagonist activity at TLR7 in human PBMC assessed as inhibition of gardiquimod-induced CXCL10 release after 12 hrs by bead array assay; assay type: functional; procedure, shortened: as §2
Toll-like receptor 7 [10] = biological target: T1, Toll-like receptor 7; assay: Antagonist activity at TLR7 in human PBMC assessed as inhibition of gardiquimod-induced CCL2 release after 12 hrs by bead array assay; assay type: functional; procedure, shortened: as §2
Toll-like receptor 8 [11] = biological target: T2, Toll-like receptor 8; assay: Antagonist activity at TLR8 in human PBMC assessed as inhibition of CL075-induced IL-1beta release after 12 hrs by bead array assay; assay type: functional; procedure, shortened: as §3
Toll-like receptor 8 [12] = biological target: T2, Toll-like receptor 8; assay: Antagonist activity at TLR8 in human PBMC assessed as inhibition of CL075-induced CXCL10 release after 12 hrs by bead array assay; assay type: functional; procedure, shortened: as §3
Toll-like receptor 8 [13] = biological target: T2, Toll-like receptor 8; assay: Antagonist activity at TLR8 in human PBMC assessed as inhibition of CL075-induced CCL2 release after 12 hrs by bead array assay; assay type: functional; procedure, shortened: as §3
[14] = biological target: T3, Toll-like receptor 8 (Homo sapiens) (UniProt Q9NR97); assay: Inhibition of human TLR8 expressed in HEK-Blue cells by schild plot analysis
T3 sequence (whole entry): T2 sequence (Q9NR97 whole entry)

Toll-like receptor 7 [15] = biological target: T1, Toll-like receptor 7; assay: Agonist activity at human TLR7 expressed in HEK-Blue cells assessed as increase in NFkappaB activation by sAP reporter gene assay; assay type: functional, cell-based; procedure, shortened: as §1
PBMC = assay: Immunostimulatory activity in human PBMC assessed as induction IFN-alpha production after 12 hrs by ELISA; assay type: functional, cell-based
Procedure, shortened: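 Healthy-donor PBMCs were prepared by Ficoll-Hypaque gradient and aliquoted at 10⁶ cells. Cells were stimulated 12 h with graded test concentrations. Supernatant was diluted 1:20 and IFN-α measured in triplicate by high-sensitivity human IFN-α ELISA.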

[16] = biological target: T4, Toll-like receptor 7 (Homo sapiens) (UniProt Q9NYK1); assay: as §4; assay type: functional; procedure, shortened: as §2
T4 sequence (whole entry): T1 sequence (Q9NYK1 whole entry)

[17] = biological target: T4, Toll-like receptor 7 (Homo sapiens); assay: as §5; assay type: functional; procedure, shortened: as §2
Toll-like receptor 8 [18] = biological target: T2, Toll-like receptor 8; assay: Agonist activity at human TLR8 expressed in HEK-Blue cells assessed as increase in NFkappaB activation by sAP reporter gene assay; assay type: functional, cell-based; procedure, shortened: as §1

Toll-like receptor 3 (Homo sapiens), sequence (O15455 whole entry): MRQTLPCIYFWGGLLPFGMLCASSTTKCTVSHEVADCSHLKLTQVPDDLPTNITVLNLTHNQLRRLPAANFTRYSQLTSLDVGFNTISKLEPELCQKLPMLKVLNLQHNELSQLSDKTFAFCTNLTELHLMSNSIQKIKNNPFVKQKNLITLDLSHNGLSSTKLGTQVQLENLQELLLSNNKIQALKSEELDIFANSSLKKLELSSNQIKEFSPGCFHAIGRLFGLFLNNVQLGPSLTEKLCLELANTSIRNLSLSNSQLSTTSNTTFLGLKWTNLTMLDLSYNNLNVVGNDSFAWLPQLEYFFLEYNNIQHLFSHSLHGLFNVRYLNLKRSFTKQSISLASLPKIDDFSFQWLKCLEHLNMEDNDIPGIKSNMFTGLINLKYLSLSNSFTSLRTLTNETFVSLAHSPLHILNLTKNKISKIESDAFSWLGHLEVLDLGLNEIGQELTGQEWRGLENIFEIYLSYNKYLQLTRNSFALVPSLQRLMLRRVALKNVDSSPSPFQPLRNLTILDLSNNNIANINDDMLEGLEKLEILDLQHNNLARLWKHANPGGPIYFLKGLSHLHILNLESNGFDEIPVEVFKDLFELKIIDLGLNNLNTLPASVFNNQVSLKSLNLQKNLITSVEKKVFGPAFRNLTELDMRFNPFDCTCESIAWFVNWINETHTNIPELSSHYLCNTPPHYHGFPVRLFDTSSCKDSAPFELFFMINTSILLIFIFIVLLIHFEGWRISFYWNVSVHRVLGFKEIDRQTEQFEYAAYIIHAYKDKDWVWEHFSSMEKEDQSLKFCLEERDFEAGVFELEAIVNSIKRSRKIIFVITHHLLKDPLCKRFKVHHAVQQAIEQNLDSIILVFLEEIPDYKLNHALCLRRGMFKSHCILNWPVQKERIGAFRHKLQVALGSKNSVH

Row | Structure (SMILES) | Activity [1] | EC50 (Toll-like receptor 7 [15]) | other results
1 | Nc1nc2ccccc2c2c1nc(CCCCc1nc3c(N)nc4ccccc4c3n1Cc1ccccc1)n2Cc1ccccc1 | inactive |  | 
2 | Nc1nc2ccccc2c2c1nc(CCCc1nc3c(N)nc4ccccc4c3n1Cc1ccccc1)n2Cc1ccccc1 | inactive |  | IC50 (Toll-like receptor 7 [2]): 50 nM; IC50 (Toll-like receptor 8 [3]): 50 nM; IC50 (Toll-like receptor 8 [4]): 50 nM; IC50 (Toll-like receptor 8 [5]): 50 nM; IC50 (Toll-like receptor 7 [6]): 50 nM; IC50 (Toll-like receptor 7 [7]): 50 nM; IC50 (Toll-like receptor 7 [8]): 50 nM; IC50 (Toll-like receptor 7 [9]): 50 nM; IC50 (Toll-like receptor 7 [10]): 50 nM; IC50 (Toll-like receptor 8 [11]): 50 nM; IC50 (Toll-like receptor 8 [12]): 50 nM; IC50 (Toll-like receptor 8 [13]): 50 nM; inhibition [14]: Active
3 | CCCCc1nc2c(N)nc3ccc(NC(=O)CCCCCCC(=O)Nc4ccc5nc(N)c6nc(CCCC)n(Cc7ccc(CN)cc7)c6c5c4)cc3c2n1Cc1ccc(CN)cc1 | inactive | 4020 nM | 
4 | CCCCc1nc2c(N)nc3ccc([N+](=O)[O-])cc3c2n1Cc1ccc(CN)cc1 | inactive | 560 nM | 
5 | CCCCc1nc2c(N)nc3ccc(NC(=O)CCCCCCCCCCC(=O)Nc4ccc5nc(N)c6nc(CCCC)n(Cc7ccc(CN)cc7)c6c5c4)cc3c2n1Cc1ccc(CN)cc1 | inactive | 5400 nM | 
6 | CCCCc1nc2c(N)nc3ccccc3c2n1Cc1ccc(CNC(=O)CCCCCCC(=O)NCc2ccc(Cn3c(CCCC)nc4c(N)nc5ccccc5c43)cc2)cc1 | inactive | 240 nM | Activity (PBMC): Dose-dependent effect
7 | CCCCc1nc2c(N)nc3ccc(N)cc3c2n1Cc1ccc(CN)cc1 | inactive | 450 nM | 
8 | CCCCc1nc2c(N)nc3ccc(NC(=O)CCCCC(=O)Nc4ccc5nc(N)c6nc(CCCC)n(Cc7ccc(CN)cc7)c6c5c4)cc3c2n1Cc1ccc(CN)cc1 | inactive | 7240 nM | Activity (PBMC): Dose-dependent effect
9 | Nc1nc2ccccc2c2c1nc(CCCCCCc1nc3c(N)nc4ccccc4c3n1Cc1ccccc1)n2Cc1ccccc1 | inactive |  | 
10 | CCN(CC)CCCC(C)Nc1ccnc2cc(Cl)ccc12 (centres undefined) |  |  | inhibition [16]: Active; inhibition [17]: Active
11 | CCCCc1nc2c(NCCCCCCCCCCNc3nc4ccccc4c4c3nc(CCCC)n4Cc3ccccc3)nc3ccccc3c2n1Cc1ccccc1 | inactive | 3000 nM | 
12 | CCCCc1nc2c(N)nc3ccccc3c2n1Cc1ccc(CNC(=O)CCCCCCCCCCC(=O)NCc2ccc(Cn3c(CCCC)nc4c(N)nc5ccccc5c43)cc2)cc1 | inactive | 170 nM | EC50 (Toll-like receptor 8 [18]): 4780 nM; Activity (PBMC): Dose-dependent effect
13 | CCCCc1nc2c(NCCCCNc3nc4ccccc4c4c3nc(CCCC)n4Cc3ccccc3)nc3ccccc3c2n1Cc1ccccc1 | inactive | 2050 nM | 
14 | CCCCc1nc2c(NCCCCCCCCNc3nc4ccccc4c4c3nc(CCCC)n4Cc3ccccc3)nc3ccccc3c2n1Cc1ccccc1 | inactive | 560 nM | 
15 | CCCCc1nc2c(NCCCCCCCCCCCCNc3nc4ccccc4c4c3nc(CCCC)n4Cc3ccccc3)nc3ccccc3c2n1Cc1ccccc1 | inactive | 1420 nM | Activity (PBMC): Dose-dependent effect
16 | Nc1nc2ccccc2c2c1nc(CCCCCCCCCCc1nc3c(N)nc4ccccc4c3n1Cc1ccccc1)n2Cc1ccccc1 | inactive |  | 
17 | CCCCc1nc2c(N)nc3ccccc3c2n1Cc1ccc(CNC(=O)CCCCC(=O)NCc2ccc(Cn3c(CCCC)nc4c(N)nc5ccccc5c43)cc2)cc1 | inactive | 110 nM | Activity (PBMC): Dose-dependent effect
